Shown are actives, neighbours in structure and some others; about 1.5% of the full set was active somewhere.
697 NFkB inh: inhibitors of the PMA/ionomycin-induced NF-kB reporter in 697 B cells. 330,000 tested, 0.33% active. inhibition, % at 4 µM. 697 B-cell NF-kB luciferase reporter, 16 h; in the data active = inhibition above about 35%
NR2E3 ag-1: activates human NR2E3 receptor. CHO-S Gal4-NCOR/VP16-NR2E3 two-hybrid, luciferase. Q9Y5X4. 360,000 tested, 0.35% active. inhibition of corepressor binding, % at 3.98 µM. AID 602229;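 active = inhibition above the mean of all tested compounds plus 3 SD, cut at about 70% in these data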;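 also: 0% = DMSO with NR2E3 transfected cells and 100% = cells lacking NR2E3 construct; higher means lower luciferase signal from less NR2E3 corepressor binding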
Target sequence (Q9Y5X4 whole entry, looked up, the tested form may be a part): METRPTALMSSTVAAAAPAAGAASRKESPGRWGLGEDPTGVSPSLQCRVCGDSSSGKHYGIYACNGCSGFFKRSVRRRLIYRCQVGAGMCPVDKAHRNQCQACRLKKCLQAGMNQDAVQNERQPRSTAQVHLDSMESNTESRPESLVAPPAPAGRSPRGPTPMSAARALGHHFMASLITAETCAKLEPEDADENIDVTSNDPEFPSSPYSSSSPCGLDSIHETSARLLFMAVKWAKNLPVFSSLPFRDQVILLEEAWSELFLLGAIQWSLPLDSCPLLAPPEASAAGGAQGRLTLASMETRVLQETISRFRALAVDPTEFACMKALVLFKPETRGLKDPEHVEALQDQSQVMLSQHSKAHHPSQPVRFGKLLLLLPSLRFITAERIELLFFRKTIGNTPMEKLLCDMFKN
Jurkat NFkB inh: inhibitors of the PMA/ionomycin-induced NF-kB reporter in Jurkat cells; inhibition, % at 4 µM; 330,000 tested, 0.53% active; PMA/ionomycin-induced NF-kB luciferase reporter, luminescence; in the data active = inhibition above about 50%
NR2E3 ag-2: activates human photoreceptor nuclear receptor NR2E3; AID 2300; inhibition of corepressor binding, % at 4.78 µM; GST-NR2E3/biotin-RetCOR TR-FRET, 1536-well; 320,000 tested, 0.12% active; Q9Y5X4;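 active = percent inhibition above the cutoff of mean plus 3 SD of all tested compounds, set per screening campaign, cut at about 20% in these data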;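 also: 0% = DMSO wells and 100% = biotin wells as full block of FRET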
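Material – GST-tagged NR2E3 plus biotinylated RetCOR corepressor · Quantity – NR2E3 fusion 1.35 nM · Times – 5 h incubation at 4 °C · Medium – pH 7.5 Tris-based buffer · Technique – TR-FRET, Eu(K)-anti-GST donor, streptavidin-D2 acceptor, ex 340, em 617/671 nm · Benchmarks – high control biotin, low control 0.6% DMSO · Format – 1536-well plates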
JMJD2C inh: inhibitors of human GASC-1 (JMJD2C) demethylase; Q9H3R0; GST-JMJD2C(1-420) H3K9me3 demethylation, DELFIA europium; inhibition, % at 2.35 µM; 330,000 tested, 0.069% active; AID 2099;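 active = more than half of a compound's replicate wells show inhibition beyond 50%, single wells judged on their own value; inconclusive = some, but no more than half, of replicates pass 50% inhibition; inactive = no replicate passes 50% inhibition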;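 also: signal counts dimethyl H3K9 product captured on neutravidin plate; 0% = median of DMSO wells and 100% = 0.3 times that DMSO median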
GalR3 antag: human GalR3 antagonism | O60755 | HEK293 GalR3-CNG cAMP membrane potential fluorescence; galR3 body fused to GalR1 C-terminus | inhibition, % at 3 µM | 360,000 tested, 0.44% active;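 active = inhibition above the screen-wide average plus 3 SD, cut at about 13% in these data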;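 also: forskolin and galanin both at EC90 stimulate the cells; cAMP rise reported by CNG channel membrane potential dye signal; 0% = forskolin plus galanin with DMSO and 100% = forskolin alone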
Target sequence (O60755 1-299 limits assumed): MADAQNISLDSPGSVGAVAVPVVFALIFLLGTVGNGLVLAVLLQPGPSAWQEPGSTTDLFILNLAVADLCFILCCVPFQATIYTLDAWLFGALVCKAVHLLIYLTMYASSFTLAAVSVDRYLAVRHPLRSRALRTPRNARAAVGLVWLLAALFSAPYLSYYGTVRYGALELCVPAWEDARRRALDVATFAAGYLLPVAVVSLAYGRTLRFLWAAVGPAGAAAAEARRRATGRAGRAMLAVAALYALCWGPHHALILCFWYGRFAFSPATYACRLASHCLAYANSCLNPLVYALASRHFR
Jurkat NFkB conf: inhibitors of the PMA/ionomycin-induced NF-kB reporter in Jurkat cells, retest. shares compounds with Jurkat NFkB inh. Jurkat NF-kB luciferase, 16 h. inhibition, % at 4 µM. 2,700 tested, 27% active. AID 435020;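 active = inhibition reaching about 45% at 4 µM in either replicate, limit read from the data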;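 also: plate controls were PMA/ionomycin stimulated DMSO wells for no effect and unstimulated DMSO wells for full effect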
* marks the source's active call; other numbers are inactive results; ? = inconclusive; nt = no result shown.

SMILES | 697 NFkB inh | NR2E3 ag-1 | Jurkat NFkB inh | NR2E3 ag-2 | JMJD2C inh | GalR3 antag | Jurkat NFkB conf
O=C(CNC(=O)c1ccc(Cl)cc1Cl)OCCOc1ccccc1F | -32 | 5 | -37 | nt | 2 | -1 | nt
O=C(NNC(=O)C1CC(=O)N(Cc2ccccc2)C1)c1ccc(F)cc1 (stereo not drawn) | 29 | 1 | 5 | -2 | 11 | -2 | nt
CC(CCc1ccc(O)cc1)NCCC(c1ccccc1)c1ccccc1 (stereo not drawn) | -13 | 21 | -4 | 3 | -26 | -14 | nt
Nn1cnc2scc(-c3ccco3)c2c1=O | 11 | -34 | 6 | -2 | 21 | -8 | nt
C[C@]12CCC3C(CC[C@H]4CCCC[C@]34C)C1CC[C@@]2(O)CNCCO (stereo partly drawn) | 7 | -6 | 56* | nt | 3 | -9 | 17
CCOC(=O)c1c(C)[nH]c(C(=O)Nc2ccc3c(c2)OCO3)c1C | -154 | nt | -187 | 2 | -15 | nt | -94
CCCCc1ccc(NC(=O)C(=O)NCCN2CCN(Cc3ccc([N+](=O)[O-])cc3)CC2)cc1 | 17 | -15 | 51* | 3 | -26 | -6 | 59*
O=C1NC(=O)C2(COC3(CCCC3)OC2)S1 | -7 | -8 | -4 | 0 | 0 | -7 | nt
CCOC(=O)C(C(=O)N(C)Cc1ccccc1)C1CCCCC1 (stereo not drawn) | -38 | -3 | -10 | 4 | -1 | -14 | nt
CCCCC(=O)NC(c1ccc(Cl)cc1Cl)c1ccc2cccnc2c1O (stereo not drawn) | -25 | -23 | 51* | nt | 2 | -9 | 75*
C=CCNC(=O)c1ccc2c3n(nc2c1)-c1ccccc1CO3 | -167 | -128 | -154 | 0 | -1 | -2 | -71
Cc1ccc(NC(=O)CSc2nc(-c3ccco3)cc(C(F)(F)F)n2)cc1C | -45 | -6 | 71* | 1 | -9 | -4 | 49*
O=C(CSc1nc(-c2ccco2)cc(C(F)(F)F)n1)Nc1ccc2c(c1)CCC2 | 8 | 5 | 61* | 2 | 0 | -5 | 24
CCOC(=O)c1sc(NC(=O)Nc2ccccc2)cc1C | -233 | -142 | -171 | 3 | 2 | -3 | -139
Cc1cc(C)cc(NC2=NC3(CCCCC3)N=C(N)N2)c1 | -2 | -5 | 66* | 2 | 3 | -3 | 12
Cc1ccc(C(=O)Nc2cc3ccccc3oc2=O)cc1 | 1 | -123 | 79* | 0 | -31 | -5 | 77*
O=C1C=C(c2ccc3cc[nH]c3c2)C[C@@H](c2ccc3c(c2)OCO3)C1 | -24 | -28 | 53* | 1 | 8 | nt | 19
Cc1c(NC(=O)C(C)OC(=O)c2ccc(NC(=O)CC#N)cc2)c(=O)n(-c2ccccc2)n1C (stereo not drawn) | 6 | -34 | -7 | 2 | 8 | 2 | nt
CC(=O)c1ccc(S(=O)(=O)N2CCN(CC(=O)NC(=O)NC3CCCCC3)CC2)cc1 | nt | 13 | nt | 3 | 4 | -6 | nt
COc1ccc(NC(=O)CC2S/C(=N\c3nccs3)N(C)C2=O)cc1 (stereo not drawn) | -33 | -17 | -14 | -1 | -30 | -6 | nt
O=c1c2ccccc2nc2sc(Nc3ccc(F)cc3)nn12 | -154 | -57 | -157 | 3 | 9 | -2 | -42
Cc1cc(-c2ccc(C)c(S(=O)(=O)N3CCN(c4ccc([N+](=O)[O-])cc4)CC3)c2)on1 | -9 | -26 | 54* | -29 | 9 | -3 | 64*
COc1ccccc1C(=O)NC(CCSC)C(=O)NCc1ccncc1 (stereo not drawn) | 1 | 12 | 1 | 0 | 13 | 0 | nt
CCOc1ccc(-c2[nH]ncc2-c2ccc(OC)c(OC)c2)c(O)c1 | -57 | -41 | 63* | -4 | -9 | -5 | 57*
COc1ccc(S(=O)(=O)NCc2ccccn2)cc1NC(=O)c1ccccc1C | -35 | 19 | 55* | -2 | ? | -4 | 15
SMILES | 697 NFkB inh | NR2E3 ag-1 | Jurkat NFkB inh | NR2E3 ag-2 | JMJD2C inh | GalR3 antag | Jurkat NFkB conf
Nc1nonc1C(=O)NCCNC(=O)c1ccc(Cl)c(Cl)c1 | 12 | 1 | -11 | 2 | -3 | -8 | nt
COc1cc(Nc2ccc(C)cc2)c([N+](=O)[O-])nc1[N+](=O)[O-] | -52 | -39 | 58* | 3 | 18 | 1 | 50*
CCOc1cc(C(=O)N/N=C/C(Br)=C/c2ccccc2)cc(OCC)c1OCC | -28 | 4 | 58* | -3 | 11 | -11 | 48
Nc1ccc(CNC(=O)c2cc3cc(Cl)ccc3nc2N)cc1 | nt | nt | nt | nt | nt | -3 | nt
COc1ccc(-c2cc(C(=O)N3CCN(c4ccccc4)CC3)c3ccccc3n2)cc1 | -52 | -107 | 60* | -3 | 3 | -4 | -11
Cc1ccc(O)c(NC(=O)c2cc(-c3cccs3)on2)c1 | -45 | -129 | 88* | 1 | -4 | -10 | 17
Cc1cccc(CSC2=NCCN2S(=O)(=O)c2ccc(F)cc2)c1 | -12 | -12 | -2 | 2 | 6 | 2 | nt
CCC(=O)O/N=C(\N)c1ccc(Oc2cc(C)c(Cl)c(C)c2)c([N+](=O)[O-])c1 | -12 | -16 | 53* | 0 | 1 | -6 | 4
CCOC(=O)c1c(N)sc(C(=O)Nc2ccccc2)c1C | -165 | -97 | -166 | 0 | -3 | -6 | -114
CCC(=O)Nc1ccc(Cl)c(NC(=O)C(C)C)c1 | 24 | 7 | -1 | -2 | 10 | -4 | nt
CCN(CC)S(=O)(=O)c1ccc(/C=C/C(=O)Nc2ccc(F)cc2F)cc1 | -39 | -15 | -5 | 3 | 8 | -4 | nt
COc1cc(/C=N/O)ccc1OCc1ccccc1Cl | -103 | -119 | -157 | 0 | 1 | -8 | -76
COc1ccc(C(NC(=O)C(C)C)c2ccc3cccnc3c2O)cc1 (stereo not drawn) | -22 | 6 | 61* | 0 | 6 | -2 | 65*
Cc1ccc(C(=O)c2cc([N+](=O)[O-])ccc2N2CCOCC2)cc1C | -75 | -34 | 66* | 3 | 1 | -5 | 51*
Nc1nc(C23CC4CC(CC(C4)C2)C3)[nH]c(=O)n1 | 1 | -19 | 6 | 2 | -8 | 0 | nt
C=C(C)COc1ccc(-c2n[nH]c(C)c2-c2ccc(Br)cc2)c(O)c1 | -19 | -59 | 50* | -2 | -10 | -5 | 26
O=C(COc1ccc(Br)cc1)N/N=C1\SCC(=O)N1c1ccc(F)cc1 | -9 | 9 | 99* | -3 | -5 | 0 | 15
Oc1ccc(C2=NNC(=NCc3ccc4c(c3)OCO4)SC2)c(O)c1 | -51 | -65 | 52* | -3 | 8 | -5 | 16
COc1ccc(OC)c2sc(N(CCCN(C)C)C(=O)c3ccc(S(=O)(=O)N4CCc5ccccc5C4)cc3)nc12 | 31 | nt | 94* | -1 | 9 | nt | 23

Compound activity from PubChem.
